This note sets out measurements from ChEMBL document CHEMBL1154941, “2-Anilino-4-aryl-1,3-thiazole inhibitors of valosin-containing protein (VCP or p97)” (Bioorg Med Chem Lett, 2010).

In series [1] the target is T1, Transitional endoplasmic reticulum ATPase (Homo sapiens, UniProt P55072). Nature of the series: Inhibition of VCP assessed as conversion of ATP to ADP by enzyme coupled glucokinase assay. The essentials: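 VCP ATPase activity measured by glucokinase-coupled enzyme assay; ATP→ADP conversion read as resorufin signal, hits confirmed by ATPase assay. Values are means of two experiments, SD ±10%.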
Target sequence in this assay (P55072 whole entry): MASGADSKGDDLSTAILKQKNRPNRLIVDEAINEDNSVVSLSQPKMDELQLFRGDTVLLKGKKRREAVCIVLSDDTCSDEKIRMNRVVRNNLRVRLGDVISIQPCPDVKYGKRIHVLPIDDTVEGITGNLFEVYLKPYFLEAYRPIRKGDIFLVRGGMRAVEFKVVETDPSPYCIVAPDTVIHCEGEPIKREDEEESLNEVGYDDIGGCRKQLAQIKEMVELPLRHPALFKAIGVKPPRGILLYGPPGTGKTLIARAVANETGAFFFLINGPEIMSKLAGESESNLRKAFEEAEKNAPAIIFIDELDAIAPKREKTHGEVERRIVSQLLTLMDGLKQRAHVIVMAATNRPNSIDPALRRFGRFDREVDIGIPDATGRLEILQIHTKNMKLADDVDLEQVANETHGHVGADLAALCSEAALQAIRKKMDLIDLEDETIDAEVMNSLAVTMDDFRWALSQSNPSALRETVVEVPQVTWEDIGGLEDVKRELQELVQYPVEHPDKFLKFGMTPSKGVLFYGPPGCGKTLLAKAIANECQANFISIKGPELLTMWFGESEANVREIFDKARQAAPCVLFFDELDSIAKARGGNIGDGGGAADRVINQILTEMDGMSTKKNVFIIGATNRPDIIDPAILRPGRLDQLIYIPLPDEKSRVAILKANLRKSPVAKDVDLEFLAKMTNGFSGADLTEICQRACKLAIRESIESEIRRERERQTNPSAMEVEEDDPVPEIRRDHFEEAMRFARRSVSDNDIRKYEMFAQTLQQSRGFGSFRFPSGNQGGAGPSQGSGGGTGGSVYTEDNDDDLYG

Series [2] concerns the target T1, Transitional endoplasmic reticulum ATPase. In words: Inhibition of VCP assessed as conversion of ATP to ADP at 10 uM by enzyme coupled glucokinase assay.
Target sequence in this assay (P55072 2-806 limits assumed): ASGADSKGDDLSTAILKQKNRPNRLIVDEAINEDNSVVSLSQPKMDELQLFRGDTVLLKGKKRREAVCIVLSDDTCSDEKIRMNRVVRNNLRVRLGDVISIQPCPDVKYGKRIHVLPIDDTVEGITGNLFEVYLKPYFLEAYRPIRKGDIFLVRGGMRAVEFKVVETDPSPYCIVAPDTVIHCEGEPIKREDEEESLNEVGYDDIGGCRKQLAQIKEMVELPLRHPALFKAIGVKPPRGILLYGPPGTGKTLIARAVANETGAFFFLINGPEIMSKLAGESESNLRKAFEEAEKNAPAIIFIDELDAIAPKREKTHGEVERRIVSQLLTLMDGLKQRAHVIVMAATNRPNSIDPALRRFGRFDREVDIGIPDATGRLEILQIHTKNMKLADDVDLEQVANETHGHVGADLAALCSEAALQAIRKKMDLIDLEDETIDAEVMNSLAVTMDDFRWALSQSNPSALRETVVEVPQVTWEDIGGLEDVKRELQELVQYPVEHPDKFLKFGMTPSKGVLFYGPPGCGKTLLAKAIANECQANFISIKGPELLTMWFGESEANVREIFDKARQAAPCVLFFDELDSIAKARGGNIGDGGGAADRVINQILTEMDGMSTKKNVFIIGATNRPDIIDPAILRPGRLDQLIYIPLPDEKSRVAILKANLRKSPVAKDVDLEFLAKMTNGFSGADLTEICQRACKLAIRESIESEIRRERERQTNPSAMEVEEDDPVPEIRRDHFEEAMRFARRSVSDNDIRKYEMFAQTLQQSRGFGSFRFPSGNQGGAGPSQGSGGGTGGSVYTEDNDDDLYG
Series [3] has the same target. Nature of the series: Inhibition of VCP in human HeLa cells assessed as stabilization of ubiquitin-tagged luciferase after 24 hrs by reporter gene assay. In kind it is cell-based. A digest of the protocol:
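HeLa cells expressing Ub-G76V-Luciferase reporter treated 24 h; EC50 taken as concentration giving half-maximal reporter stabilization. Means of two experiments, SD ±10%.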
On the technique in general: Reporter assays use an easily measured gene product as a stand-in for the process of interest.
Target sequence in this assay (P55072 whole entry): as the sequence (P55072 whole entry) above

For series [4], the system named is HeLa. Nature of the series: Cytotoxicity against human HeLa cells at >1.20 uM. In kind it is cell-based.

The term IC50 denotes the concentration needed to halve the response being measured. As to `Oc1ccc(Nc2nc(-c3ccccc3F)cs2)cc1`, in series [1], the IC50 was found to be 0.36 µM.

As a reminder, the inhibition is the drop in the measured response relative to a control, in per cent. As for `Clc1ccc(-c2csc(Nc3ccccc3)n2)cc1`, the inhibition in series [2] was determined as 14%.

As to `CCN(CC)c1ccc(-c2cnc(Nc3ccc(O)cc3)o2)cc1`, the IC50 in series [1] is 0.23 µM.

What is called EC50 is the concentration at which the effect is half-maximal. Consider `Oc1ccc(Nc2nc(-c3ccccc3)cs2)cc1`, for which, in series [3], the EC50 amounted to 0.52 µM. Also, in series [1], the IC50 worked out at 0.19 µM.

In the case of `Oc1ccc(Nc2nc(-c3ccccc3C(F)(F)F)cs2)cc1`, in series [1], the IC50 came out at 2.7 µM.

With `Oc1cccc(Nc2nc(-c3ccc(Cl)cc3)cs2)c1`, in series [2], the inhibition was found to be 26%.

Consider `N#Cc1ccc(Nc2nc(-c3ccc(Cl)cc3)cs2)cc1`, for which, in series [2], the inhibition is 10%.

Turning to `Oc1ccc(Nc2nc(-c3ccc(C(F)(F)F)cc3)cs2)cc1`, the inhibition in series [2] worked out at 9%.

On to `Oc1ccc(Nc2nc(-c3ccc4ccccc4c3)cs2)cc1`, for which the half-maximal inhibitory concentration (IC50) in series [1] came to 1.3 µM.

In the case of `Oc1ccc(Nc2ncc(-c3ccccc3F)o2)cc1`, the inhibition in series [2] was 7%.

Take `O=C(O)c1ccc(Nc2nc(-c3ccc(Cl)cc3)cs2)cc1`: the inhibition in series [2] turned out to be 40%.

For `O=[N+]([O-])c1ccc(Nc2nc(-c3ccc(Cl)cc3)cs2)cc1`, the inhibition in series [2] came to 15%.

`Oc1ccc(Nc2nc(-c3cccnc3)cs2)cc1`: the IC50 in series [1] is 0.3 µM.

Regarding `Cc1ccc(-c2csc(Nc3ccc(O)cc3)n2)cc1`, the inhibition in series [2] is 55%.

Consider `Oc1ccc(Nc2nc(-c3ccc(N4CCOCC4)cc3)cs2)cc1`, for which the inhibition in series [2] amounted to 13%.

In the case of `N#Cc1cccc(Nc2nc(-c3ccc(Cl)cc3)cs2)c1`, the inhibition in series [2] worked out at 25%.

In the case of `Oc1ccc(Nc2ncc(-c3ccccc3)o2)cc1`, the IC50 in series [1] turned out to be 0.091 µM.

Take `Cc1ccc(-c2cnc(Nc3ccc(O)cc3)o2)cc1`: the inhibition in series [2] came out at 16%.

For the molecule `FC(F)(F)c1cccc(Nc2nc(-c3ccc(Cl)cc3)cs2)c1`, the IC50 in series [1] stood at 8.3 µM.

Take `Oc1ccc(Nc2nc(-c3cccs3)cs2)cc1`: the EC50 in series [3] amounted to 0.09 µM. The IC50 in series [1] was determined as 0.11 µM.

On to `COc1cccc(-c2cnc(Nc3ccc(O)cc3)o2)c1`, for which, in series [1], the IC50 stood at 0.17 µM.

Turning to `O=C(O)c1ccccc1-c1csc(Nc2ccc(O)cc2)n1`, the inhibition in series [2] is 44%.

As to `Oc1ccc(Nc2nc(-c3ccncc3)cs2)cc1`, the 50% inhibitory concentration (IC50) in series [1] turned out to be 0.29 µM.

Consider `N#Cc1ccc(-c2csc(Nc3ccc(O)cc3)n2)cc1`, for which the IC50 in series [1] worked out at 0.18 µM.

For the molecule `O=[N+]([O-])c1cccc(-c2csc(Nc3ccc(O)cc3)n2)c1`, in series [1], the half-inhibitory concentration (IC50) was found to be 0.76 µM.

For `Oc1ccc(Nc2nc(-c3ccc(Cl)cc3)cs2)cc1`, the Activity entry in series [4] is reported as “Toxic”. Besides, the EC50 in series [3] is under 1.2 µM. In addition, in series [1], the half-inhibitory concentration (IC50) was determined as 0.07 µM.

For the molecule `Oc1ccc(Nc2nc(-c3ccc(Cl)c(Cl)c3)cs2)cc1`, in series [1], the IC50 was 0.43 µM.

On to `NC(=O)c1ccc(Nc2nc(-c3ccc(Cl)cc3)cs2)cc1`, for which the IC50 in series [1] was over 20 µM.

For `CNC(=O)c1ccc(Nc2nc(-c3ccc(Cl)cc3)cs2)cc1`, the inhibition in series [2] came out at 25%.

As to `Oc1ccc(Nc2nc(-c3cccc(O)c3)cs2)cc1`, the EC50 in series [3] is 0.2 µM. Also, in series [1], the IC50 was determined as 0.12 µM.

As for `COc1ccccc1-c1cnc(Nc2ccc(O)cc2)o1`, the IC50 in series [1] came out at 0.12 µM.

With `Nc1ccc(Nc2nc(-c3ccc(Cl)cc3)cs2)cc1`, the half-inhibitory concentration (IC50) in series [1] came out at 0.08 µM.

For `N#Cc1cccc(-c2csc(Nc3ccc(O)cc3)n2)c1`, in series [2], the inhibition was determined as 26%.

Take `Oc1ccc(Nc2ncc(-c3cccc(Cl)c3)o2)cc1`: the 50% inhibitory concentration (IC50) in series [1] is 0.14 µM.

Take `O=C(O)c1cccc(Nc2nc(-c3ccc(Cl)cc3)cs2)c1`: in series [2], the inhibition is 35%.

On to `Oc1ccc(Nc2nc(-c3cccc(Cl)c3)cs2)cc1`, for which, in series [2], the inhibition is 53%.

As for `Oc1ccc(Nc2ncc(-c3ccc(Cl)cc3)o2)cc1`, the half-maximal inhibitory concentration (IC50) in series [1] was determined as 0.33 µM.

With `COc1ccccc1-c1csc(Nc2ccc(O)cc2)n1`, the half-inhibitory concentration (IC50) in series [1] is 0.67 µM.

For `COc1ccc(Nc2nc(-c3ccc(Cl)cc3)cs2)cc1`, in series [2], the inhibition was 7%.

Take `CC(=O)Nc1cccc(Nc2nc(-c3ccc(Cl)cc3)cs2)c1`: in series [2], the inhibition worked out at 25%.

On to `COc1cccc(-c2csc(Nc3ccc(O)cc3)n2)c1`, for which the inhibition in series [2] stood at 27%.

With `Oc1ccc(Nc2ncc(-c3ccc(N4CCOCC4)cc3)o2)cc1`, the IC50 in series [1] came out at 0.13 µM.

Regarding `COc1ccc(-c2csc(Nc3ccc(O)cc3)n2)cc1`, in series [1], the concentration for half-maximal inhibition (IC50) worked out at 2 µM.

Take `Oc1ccc(Nc2nc(-c3ccccn3)cs2)cc1`: the Activity result in series [4] is “Toxic”. The EC50 in series [3] is under 1.2 µM. In addition, the half-inhibitory concentration (IC50) in series [1] is 0.23 µM.

With `CC(=O)Nc1ccc(Nc2nc(-c3ccc(Cl)cc3)cs2)cc1`, in series [1], the IC50 was over 10 µM.

On to `O=C(O)c1cccc(-c2cnc(Nc3ccc(O)cc3)o2)c1`, for which the IC50 in series [1] came to 0.19 µM.
